The record followed here is ChEMBL document CHEMBL1143304, “Isolation, structure and biological activity of phomafungin, a cyclic lipodepsipeptide from a widespread tropical Phoma sp” (Bioorg Med Chem, 2009).

Converted amounts (≈) assume the structure as drawn. The source made the active and inactive calls. The calls are words filed in the database; no cut-off is given here. Where a SMILES comes first, the peptide text is derived from it. [ ]: non-standard residue; d: D form. The star is where a group is joined. X1 = CCCCCCCCCCCCC(C)C(O)CC(=O)*; hSer = N[C@@H](CCO)C(=O)O

The subject of series [1] is Mus musculus. Put plainly: Toxicity in Candida albicans MY1055 infected DBA/2 mouse assessed as mouse mortality at 12.5 mg/kg, ip administered twice daily for 2 days. It counts as organism-based. Set-up: dose 12.5 mg/kg, route intraperitoneal. The note with it: in vivo, 48 h. The method, boiled down:
(§1)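 DBA/2 mice, five per group, were infected i.v. via lateral tail vein with 2.51 × 10^4 CFU/mouse. Sodium salt in water was given IP twice daily at 50, 25, 12.5, 5 or 2.5 mg/kg. Kidneys were homogenized in saline, serially diluted and plated on SDA (35 °C, 30–48 h). CFU/g were compared with sham-treated mice by paired two-tailed t-test.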

Series [2] deals with Candida albicans. Put plainly: Antimicrobial activity against Candida albicans MY1055 infected DBA/2 mouse administered twice daily for 2 days. The class given is functional, organism-based. A digest of the protocol:
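DBA/2 mice (5 per group) were infected i.v. via lateral tail vein with 2.51 × 10^4 CFU per mouse. The sodium salt in water was given IP twice daily at 50, 25, 12.5, 5 or 2.5 mg/kg. Mortality and health were followed for 4 days. Kidney homogenates were plated on SDA (35 °C, 30–48 h). CFU/g kidney was compared with sham-treated controls by paired two-tailed t-test.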

Series [3] deals with Candida albicans. As to the kind of experiment: Antimicrobial activity against Candida albicans MY1055 at 32 ug/mL after 24 hrs by broth macrodilution method. It counts as functional, organism-based.
Series [4] relates to Candida albicans. Put plainly: Antimicrobial activity against Candida albicans MY1055 after 24 hrs in presence of 50% mouse serum by broth macrodilution method. The class given is functional. The note with it: MY1055, 24 h; for MIC: read-out: MIC100.
Series [5] deals with Candida parapsilosis. As to the kind of experiment: Antimicrobial activity against Candida parapsilosis ATCC 22019 […] by broth macrodilution method. It counts as functional. The note with it: Lodderomyces parapsilosis, read-out: MIC100.
The test system of series [6] is Candida tropicalis. As to the kind of experiment: Antimicrobial activity against Candida tropicalis MY1012 after 24 hrs by broth macrodilution method. The class given is functional. The note with it: for MIC: read-out: MIC100. The method, boiled down:
(§2)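 Broth MIC: inoculum 10^5 CFU/ml, incubated at 37 °C with 2-fold serial dilutions of compound in growth medium. MIC was the lowest concentration preventing visible growth.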

Series [7] concerns Aspergillus fumigatus. Put plainly: Antimicrobial activity against Aspergillus fumigatus MF5668 after 48 hrs by broth macrodilution method. The class given is functional. The note with it: for MIC: read-out: MIC100. A digest of the protocol:
as §2

In series [8] the test system is Nakaseomyces glabratus. Put plainly: Antimicrobial activity against Candida glabrata MY1381 […] by broth macrodilution method. It counts as functional. The note with it: for MIC: read-out: MIC100.
The test system of series [9] is Aspergillus fumigatus. Put plainly: Antimicrobial activity against Aspergillus fumigatus MF5668 in presence of 50% human serum after 48 hrs by broth macrodilution method. The class given is functional. The note with it: for MIC: read-out: MIC100.
For series [10], the system named is Pichia kudriavzevii. Put plainly: Antimicrobial activity against Candida krusei ATCC 6258 […] by broth macrodilution method. The note with it: for MIC: read-out: MIC100. It counts as functional.
Series [11] deals with Candida albicans. Put plainly: Antimicrobial activity against Candida albicans MY1055 after 24 hrs by broth macrodilution method. The note with it: for MIC: read-out: MIC100. The class given is functional. A digest of the protocol:
as §2

Series [12] deals with Clavispora lusitaniae. As to the kind of experiment: Antimicrobial activity against Candida lusitaniae MY1396 after 24 hrs by broth macrodilution method. The class given is functional. The note with it: for MIC: read-out: MIC100. The method, boiled down: as §2
In series [13] the test system is Trichophyton mentagrophytes. As to the kind of experiment: Antimicrobial activity against Trichophyton mentagrophytes MF7004 after 96 hrs by broth macrodilution method. It counts as functional. The note with it: for MIC: read-out: MIC100.
Series [14] has as its system Staphylococcus aureus. Put plainly: Antimicrobial activity against Staphylococcus aureus MB2865 […] by broth macrodilution method. The note with it: read-out: MIC100. The class given is functional.
Series [15] has as its system Candida albicans. As to the kind of experiment: Antimicrobial activity against Candida albicans MY1055 infected DBA/2 mouse at <5 mg/kg, […] administered twice daily for 2 days. It counts as functional, organism-based.
Series [16] relates to Mus musculus. As to the kind of experiment: Toxicity in Candida albicans MY1055 infected DBA/2 mouse assessed as mouse mortality at <5 mg/kg, ip administered twice daily for 2 days. The class given is organism-based. The note with it: in vivo, 48 h. The method, boiled down:
as §1

Series [17] concerns Mus musculus. As to the kind of experiment: Toxicity in Candida albicans MY1055 infected DBA/2 mouse assessed as mouse mortality at 50 mg/kg, ip administered twice daily for 2 days. It counts as organism-based. Details: dose 50 mg/kg, route intraperitoneal. The note with it: in vivo, 48 h. A digest of the protocol: as §1
Series [18] is described as follows: Toxicity against human GTL16 cells. The class given is cell-based, GTL 16.
Series [19] can be described thus: Clearance in Candida albicans MY1055 infected iv dosed DBA/2 mouse. The class given is ADME, organism-based. The note with it: in vivo.
Series [20] relates to Mus musculus. Put plainly: Toxicity in Candida albicans MY1055 infected DBA/2 mouse assessed as mouse mortality at 25 mg/kg, ip administered twice daily for 2 days. It counts as organism-based. Details: dose 25 mg/kg, route intraperitoneal. The note with it: in vivo, 48 h. The method, boiled down:
as §1

The nature of series [21]: Toxicity against human PC3 cells. It counts as cell-based, PC-3.
The nature of series [22]: Toxicity against human HEL cells. The class given is cell-based.
Series [23] relates to Candida albicans. As to the kind of experiment: Antimicrobial activity against Candida albicans MY1055 infected DBA/2 mouse at <5 mg/kg, ip administered twice daily for 2 days. The class given is functional, organism-based. A digest of the protocol:
as §1

A short description of series [24]: Toxicity against human HCT116 cells. It counts as cell-based, HCT-116.
Series [25] has as its system Mus musculus. Put plainly: Dose normalized AUC in Candida albicans MY1055 infected iv dosed DBA/2 mouse. It counts as ADME, organism-based. The note with it: in vivo.
A short description of series [26]: Half life in Candida albicans MY1055 infected iv dosed DBA/2 mouse. It counts as ADME, organism-based. The note with it: in vivo.

Turning to `CCCCCCCCCCCCC(C)C(O)CC(=O)N[C@@H](C)C(=O)N[C@@H](CCO)C(=O)N[C@@H](CCC(=O)O)C(=O)NCC(=O)N[C@@H](CO)C(=O)N[C@@H](CC(N)=O)C(=O)N[C@H](C(=O)N[C@@H](CCO)C(=O)O)[C@@H](C)O` (some centres undefined) (X1-A[hSer]EGSNT[hSer]-OH), in series [1], the Activity entry is “Non-toxic”. In addition, the result in series [2] and in series [3] was inactive.

Take `CC[C@H](C)C[C@H](C)CCCCCCCCC(=O)N[C@H]1C[C@@H](O)[C@@H](NCCN)NC(=O)[C@@H]2[C@@H](O)CCN2C(=O)[C@H]([C@H](O)CCN)NC(=O)[C@H]([C@H](O)[C@@H](O)c2ccc(O)cc2)NC(=O)[C@@H]2C[C@@H](O)CN2C(=O)[C@H]([C@@H](C)O)NC1=O` [CASPOFUNGIN]: the MIC80 (commonly an inhibitory concentration at the 80% level, which refers to growth in some studies and to a panel of isolates in others) in series [4] is 0.125 µg/mL; in series [6] it was less than 0.03 µg/mL; in series [7], less than 0.03 µg/mL; in series [8], less than 0.03 µg/mL; in series [9] it was 0.06 µg/mL; in series [10], 0.25 µg/mL (≈ 0.229 µM). Further, the MIC80 in series [11] was less than 0.03 µg/mL; in series [12], less than 0.03 µg/mL; in [13], 0.03 µg/mL (≈ 0.0274 µM). Moreover, the MIC is 0.25 µg/mL in series [4]; 0.5 µg/mL (≈ 0.457 µM) in series [5]; 0.125 µg/mL (≈ 0.114 µM) in series [6]; more than 32 µg/mL in series [7]; 0.125 µg/mL (≈ 0.114 µM) in series [8]; more than 32 µg/mL in [9]. For the same compound, the MIC in [10] stood at 1 µg/mL (≈ 0.915 µM); in [11], 0.125 µg/mL (≈ 0.114 µM); in series [12], 0.125 µg/mL (≈ 0.114 µM); in [13] it was 32 µg/mL (≈ 29.3 µM); in series [14] it was 32 µg/mL (≈ 29.3 µM).

As to `CCCCCCCCCCCCC(C)C1CC(=O)N[C@@H](C)C(=O)NC(CCO)C(=O)N[C@@H](CCC(=O)O)C(=O)NCC(=O)N[C@@H](CO)C(=O)N[C@H](CC(N)=O)C(=O)N[C@H]([C@H](C)O)C(=O)NC(CCO)C(=O)O1` (some centres undefined) [PHOMAFUNGIN], the MIC in series [4] was more than 32 µg/mL; in series [5], 4 µg/mL (≈ 3.88 µM); in series [6], more than 32 µg/mL; in series [7] it was 4 µg/mL (≈ 3.88 µM); in series [8], 8 µg/mL (≈ 7.77 µM); in series [9] it was more than 32 µg/mL. In addition, the MIC in series [10] was 4 µg/mL (≈ 3.88 µM); in series [11], 4 µg/mL (≈ 3.88 µM); in series [12], 4 µg/mL (≈ 3.88 µM); in [13], 2 µg/mL (≈ 1.94 µM); in [14], more than 32 µg/mL. Besides, the outcome in series [15] and in [23] was inactive. Further, the Activity result in series [16] was “Non-toxic”; in [17] it was “Toxic”; in series [1], “Toxic”; in series [20], “Toxic”. Further, the IC50 (in general, the concentration that inhibits the measured activity by half) in [18] was determined as 26 µM; in [21] it was 19 µM; in series [22] it was 15.5 µM; in series [24], 20 µM. Further, the clearance (commonly a measure of how efficiently the substance is removed, as volume per time) in series [19] amounted to 6.15 mL/min/kg. Also, the results for the MIC80 in [8] and in series [13] were 4 µg/mL (≈ 3.88 µM) and 1 µg/mL (≈ 0.971 µM), respectively. In series [25], this compound showed an AUC of 2.64 µM. The half-life (commonly how long it takes for the measured level to halve) in series [26] is 1.8 h.
